Test results published in paper PMC11771645 (Journal of Clinical Pharmacology, 2024).
pEC50: −log10 of the molar value. Entries after “also recorded” stand apart in the source; their conditions may differ. Where two headings read alike, the source gives them in different places.

Key:
[1] = Phase 2 Friedreich's ataxia study, observed PK; assay type: in vivo; conditions: human, plasma, oral, geometric mean; for AUC: AUC0‐8 h
Summary of the method: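 Phase 2 study in patients with Friedreich's ataxia, with repeated oral dosing of the test compound at 200 mg or 400 mg TID. Observed plasma Cmax and AUC0-8 h were summarised as geometric means on Day 1 and Day 91. These observed data served to verify the PBPK model, with simulated exposures judged accurate if within 1.5-fold of observed.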

Food-effect study = assay type: in vivo, human
CYP3A4 [2] = assay: In vitro CYP3A4 induction; assay type: in vitro ADME, human
CYP1A2 = assay: In vitro CYP1A2 induction; assay type: in vitro ADME, human
CYP3A4 [3] = molecular target: CYP3A4 (Homo sapiens, UniProt P08684); assay: Reaction phenotyping studies; assay type: in vitro ADME
[4] = Unbound fraction in plasma; assay type: in vitro ADME; conditions: human
[5] = Clinical PK in healthy volunteer studies; assay type: in vivo, human
CYP3A4 [6] = conditions: cited from earlier work
CYP3A4 [7] = conditions: cited from earlier work; remark: listed apart in the source
[8] = oral dose, male subjects; cited from earlier work
CYP2C9 = conditions: clinical doses; cited from earlier work
CYP2C19 = conditions: clinical doses; cited from earlier work
[9] = tested on: breast cancer resistance protein (BCRP); conditions: clinical doses; cited from earlier work
[10] = patients with Friedreich's ataxia; cited from earlier work
[11] = 400 mg vatiquinone with 200 mg itraconazole
[12] = Observed, Vatiquinone + Itraconazole (5 days TID, 200 mg)
[13] = in the presence of itraconazole
[14] = 400 mg vatiquinone with 600 mg rifampicin
[15] = Observed, Vatiquinone + Rifampicin (14 days TID, 600 mg)

Chain of CYP3A4 (Homo sapiens, UniProt P08684) (P08684 whole entry): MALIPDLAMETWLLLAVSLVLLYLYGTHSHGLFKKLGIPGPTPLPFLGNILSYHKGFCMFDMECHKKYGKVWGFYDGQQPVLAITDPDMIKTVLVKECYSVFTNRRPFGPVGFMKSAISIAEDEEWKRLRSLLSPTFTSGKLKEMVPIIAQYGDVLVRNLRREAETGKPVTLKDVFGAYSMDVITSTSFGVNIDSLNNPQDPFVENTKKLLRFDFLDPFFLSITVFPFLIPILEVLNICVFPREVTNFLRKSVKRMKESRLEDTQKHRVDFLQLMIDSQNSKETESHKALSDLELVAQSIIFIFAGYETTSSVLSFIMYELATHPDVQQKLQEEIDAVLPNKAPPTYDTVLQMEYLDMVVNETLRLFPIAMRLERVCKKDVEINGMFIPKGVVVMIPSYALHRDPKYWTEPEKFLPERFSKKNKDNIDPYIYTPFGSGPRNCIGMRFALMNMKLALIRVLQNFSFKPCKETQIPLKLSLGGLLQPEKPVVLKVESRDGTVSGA

With `CC(C)=CCC/C(C)=C/CC/C(C)=C/CC[C@@](C)(O)CCC1=C(C)C(=O)C(C)=C(C)C1=O` [Vatiquinone, alpha‐tocotrienol quinone] the AUC ([1]; 200 mg, 200 mg TID, Day 1, patients with Friedreich's ataxia) was 1030 ng·h/mL, the AUC ([1]; 200 mg, 200 mg TID, Day 91) was 1950 ng·h/mL and the Cmax ([1]; 200 mg, 200 mg TID, Day 1) was 466 ng/mL. For the same molecule, the Cmax ([1]; 200 mg, 200 mg TID, Day 91) was 689 ng/mL, the AUC ([1]; 400 mg, 400 mg TID, Day 1, patients with Friedreich's ataxia) was 2430 ng·h/mL and the AUC ([1]; 400 mg, 400 mg TID, Day 91) was 3490 ng·h/mL. For the same molecule, the Cmax ([1]; 400 mg, 400 mg TID, Day 1) was 1020 ng/mL, the Cmax ([1]; 400 mg, 400 mg TID, Day 91) was 905 ng/mL and the “AUC, low‐fat meals compared with fasted” value (Food-effect study) was 8 fold. The “CYP3A4 Indmax” value (CYP3A4 [2]; Scaled using rifampicin data) was 4.26, the pEC50 (CYP3A4 [2]; human) was 5.43 and the CYP3A4 induction potential (CYP3A4 [2]; in vitro data) was “borderline potential inducer”. For the same molecule, the “CYP1A2 Indmax” value (CYP1A2; In vitro study) was 2.61, the “CYP1A2 Indmax” value (CYP1A2; Scaled using omeprazole data) was 1.04 and the pEC50 (CYP1A2; human) was 5.74. The CYP1A2 induction potential (CYP1A2; in vitro data) was “borderline potential inducer”, the “enzyme mediating vatiquinone metabolism” value (CYP3A4 [3]) was “mainly mediated by CYP3A4” and the fraction unbound [4] was 0.022. For the same molecule, the ka ([5]; Clinical study) was 1.27 h⁻¹, the tlag ([5]; Clinical study) was 3.67 h and the “CL/F (apparent oral clearance)” value ([5]; healthy volunteer studies, from AUC0-inf in the absence of itraconazole) was 94.3 L/h. The half-life ([5]; human, in vivo, oral) was roughly 9 h, the “increase in vatiquinone AUC0‐inf” value (CYP3A4 [6]; [11]) was roughly 2.9 fold and the “increase in vatiquinone Cmax” value (CYP3A4 [6]; [11]) was “approximately 3.5 fold”. For the same molecule, the “AUC0‐inf, geometric mean” value (CYP3A4 [6]; [12]) was 11,300 h•ng/mL, the “Cmax, geometric mean” value (CYP3A4 [6]; [12]) was 3430 ng/mL and the “increase in vatiquinone AUC0‐inf” value (CYP3A4 [6]; [13]) was roughly 188%. The “increase in vatiquinone Cmax” value (CYP3A4 [6]; [13]) was “approximately 245%”, the “decrease in vatiquinone AUC0‐inf” value (CYP3A4 [7]; [14]) was roughly 46% and the “decrease in vatiquinone Cmax” value (CYP3A4 [7]; [14]) was “approximately 36%”. The “AUC0‐inf, geometric mean” value (CYP3A4 [7]; [15]) was 1830 ng·h/mL, the “Cmax, geometric mean” value (CYP3A4 [7]; [15]) was 619 ng/mL and the mean cumulative recovery [8] was 92.9%. The “recovery of unchanged vatiquinone in feces” value [8] was 6.77 % of dose, the “effect of vatiquinone on CYP2C9 substrate (tolbutamide) exposure” value (CYP2C9) was “did not have a significant impact; also recorded: lack of a clinically relevant effect” and the “effect of vatiquinone on CYP2C19 substrate (omeprazole) exposure” value (CYP2C19) was “did not have a significant impact; also recorded: lack of a clinically relevant effect”. For the same molecule, the “effect of vatiquinone on BCRP substrate (rosuvastatin) exposure” value [9] was “did not have a significant impact; also recorded: lack of a clinically relevant effect” and the tolerability [10] was “well tolerated with no dose‐limiting toxicities”.
